# Legend:
# [1] = Inhibition of bacterial OXA-48 using nitrocefin as substrate preincubated for 15 mins followed by susbtrate addition and measured after 10 mins by spectrophotometric method; design: species or system Bacteria
# [2] = Inhibition of bacterial VIM-2 using nitrocefin as substrate preincubated for 15 mins followed by susbtrate addition and measured after 10 mins by spectrophotometric method; design: species or system Bacteria
# In short: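 Purified β-lactamase inhibition. IC50 values are the average of duplicates unless otherwise indicated.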
# Klebsiella pneumoniae [3] = experiment: Inhibition of VIM-4 in Klebsiella pneumoniae assessed as meropenem antibacterial activity at 4 ug/ml after 16 to 20 hrs by CLSI-based microbroth dilution method (Rvb >= […] ug/ml)
# Klebsiella pneumoniae [4] = experiment: Inhibition of OXA-48 in Klebsiella pneumoniae assessed as meropenem antibacterial activity at 4 ug/ml after 16 to 20 hrs by CLSI-based microbroth dilution method (Rvb >= […] ug/ml)
# [5] = biological target: Beta-lactamase VIM-2 (Pseudomonas aeruginosa) (UniProt Q9K2N0); experiment: Inhibition of VIM-2 in Pseudomonas aeruginosa assessed as meropenem antibacterial activity at 4 ug/ml after 16 to 20 hrs by CLSI-based microbroth dilution method (Rvb >= […] ug/ml)
# Klebsiella pneumoniae [6] = experiment: Inhibition of KPC-2 in Klebsiella pneumoniae assessed as meropenem antibacterial activity at 4 ug/ml after 16 to 20 hrs by CLSI-based microbroth dilution method (Rvb >= […] ug/ml)
# [7] = Inhibition of bacterial KPC-2 using imipenem as substrate preincubated for 15 mins followed by susbtrate addition and measured after 10 mins by spectrophotometric method; design: species or system Bacteria
# [8] = Inhibition of bacterial AmpC using nitrocefin as substrate preincubated for 15 mins followed by susbtrate addition and measured after 10 mins by spectrophotometric method; design: species or system Bacteria
# [9] = system: Klebsiella pneumoniae ATCC BAA-1705; experiment: Inhibition of KPC-2 in Klebsiella pneumoniae ATCC BAA 1705 assessed as piperacillin antibacterial activity at 16 ug/ml after 16 to 20 hrs by CLSI-based microbroth dilution method (Rvb > […] ug/ml)
# Escherichia coli [10] = experiment: Inhibition of NDM-1/CMY-6/OXA-1 in Escherichia coli CDC-0055 assessed as piperacillin antibacterial activity at 16 ug/ml after 16 to 20 hrs by CLSI-based microbroth dilution method
# In short: (§1)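 MDR β-lactamase-producing Gram-negative clinical isolates. […] MIC was reported as the inhibitor concentration that restores the partner's antibacterial activity.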
# Klebsiella pneumoniae [11] = experiment: Inhibition of KPC-2/SHV12/TEM-1 in Klebsiella pneumoniae CDC-0361 assessed as meropenem antibacterial activity at 4 ug/ml after 16 to 20 hrs by CLSI-based microbroth dilution method (reference value: […] ug/ml)
# Escherichia coli [12] = experiment: Inhibition of NDM-1/CMY-6/OXA-1 in Escherichia coli CDC-0055 assessed as meropenem antibacterial activity at 4 ug/ml after 16 to 20 hrs by CLSI-based microbroth dilution method (reference value: […] ug/ml)
# Klebsiella pneumoniae [13] = experiment: Inhibition of OXA-232/OXA-9/TEM-1A/CTX-M-15/OXA-1 in Klebsiella pneumoniae CDC-0066 assessed as piperacillin antibacterial activity at 16 ug/ml after 16 to 20 hrs by CLSI-based microbroth dilution method (Rvb > […] ug/ml)
# Klebsiella pneumoniae [14] = experiment: Inhibition of KPC-2/SHV12/TEM-1 in Klebsiella pneumoniae CDC-0361 assessed as cefepime antibacterial activity at 8 ug/ml after 16 to 20 hrs by CLSI-based microbroth dilution method (reference value: […] ug/ml)
# Pseudomonas aeruginosa [15] = experiment: Inhibition of VIM in Pseudomonas aeruginosa CDC-0457 assessed as piperacillin antibacterial activity at 16 ug/ml after 16 to 20 hrs by CLSI-based microbroth dilution method
# Klebsiella pneumoniae [16] = experiment: Inhibition of VIM-27/CTX-M-15/SHV-11/OXA-1 in Klebsiella pneumoniae CDC-0040 assessed as meropenem antibacterial activity at 4 ug/ml after 16 to 20 hrs by CLSI-based microbroth dilution method
# Klebsiella pneumoniae [17] = experiment: Inhibition of OXA-232/OXA-9/TEM-1A/CTX-M-15/OXA-1 in Klebsiella pneumoniae CDC-0066 assessed as meropenem antibacterial activity at 4 ug/ml after 16 to 20 hrs by CLSI-based microbroth dilution method (reference value: […] ug/ml)
# Klebsiella pneumoniae [18] = experiment: Inhibition of VIM-27/CTX-M-15/SHV-11/OXA-1 in Klebsiella pneumoniae CDC-0040 assessed as cefepime antibacterial activity at 8 ug/ml after 16 to 20 hrs by CLSI-based microbroth dilution method
# Escherichia coli [19] = experiment: Inhibition of NDM in Escherichia coli CDC-0452 assessed as piperacillin antibacterial activity at 16 ug/ml after 16 to 20 hrs by CLSI-based microbroth dilution method (Rvb > […] ug/ml)
# Pseudomonas aeruginosa [20] = experiment: Inhibition of KPC-2/PDC-42 in Pseudomonas aeruginosa CDC-0356 assessed as meropenem antibacterial activity at 4 ug/ml after 16 to 20 hrs by CLSI-based microbroth dilution method (reference value: […] ug/ml)
# Pseudomonas aeruginosa [21] = experiment: Inhibition of KPC-2/PDC-42 in Pseudomonas aeruginosa CDC-0356 assessed as piperacillin antibacterial activity at 16 ug/ml after 16 to 20 hrs by CLSI-based microbroth dilution method (Rvb > […] ug/ml)
# [22] = system: Klebsiella pneumoniae ATCC BAA-1705; experiment: Inhibition of KPC-2 in Klebsiella pneumoniae ATCC BAA 1705 assessed as cefepime antibacterial activity at 8 ug/ml after 16 to 20 hrs by CLSI-based microbroth dilution method; in short: as §1
# Escherichia coli [23] = experiment: Inhibition of NDM in Escherichia coli CDC-0452 assessed as meropenem antibacterial activity at 4 ug/ml after 16 to 20 hrs by CLSI-based microbroth dilution method (reference value: […] ug/ml)
# Klebsiella pneumoniae [24] = experiment: Inhibition of KPC-2/SHV12/TEM-1 in Klebsiella pneumoniae CDC-0361 assessed as piperacillin antibacterial activity at 16 ug/ml after 16 to 20 hrs by CLSI-based microbroth dilution method (Rvb > […] ug/ml)
# [25] = system: Klebsiella pneumoniae ATCC BAA-1705; experiment: Inhibition of KPC-2 in Klebsiella pneumoniae ATCC BAA 1705 assessed as meropenem antibacterial activity at 4 ug/ml after 16 to 20 hrs by CLSI-based microbroth dilution method (reference value: […] ug/ml)
# Klebsiella pneumoniae [26] = experiment: Inhibition of OXA-232/OXA-9/TEM-1A/CTX-M-15/OXA-1 in Klebsiella pneumoniae CDC-0066 assessed as cefepime antibacterial activity at 8 ug/ml after 16 to 20 hrs by CLSI-based microbroth dilution method (Rvb > […] ug/ml)
# Pseudomonas aeruginosa [27] = experiment: Inhibition of VIM in Pseudomonas aeruginosa CDC-0457 assessed as meropenem antibacterial activity at 4 ug/ml after 16 to 20 hrs by CLSI-based microbroth dilution method
# Klebsiella pneumoniae [28] = experiment: Inhibition of VIM-27/CTX-M-15/SHV-11/OXA-1 in Klebsiella pneumoniae CDC-0040 assessed as piperacillin antibacterial activity at 16 ug/ml after 16 to 20 hrs by CLSI-based microbroth dilution method
# Escherichia coli [29] = experiment: Inhibition of NDM-1/CMY-6/OXA-1 in Escherichia coli CDC-0055 assessed as cefepime antibacterial activity at 8 ug/ml after 16 to 20 hrs by CLSI-based microbroth dilution method; in short: as §1
# Pseudomonas aeruginosa [30] = experiment: Inhibition of VIM in Pseudomonas aeruginosa CDC-0457 assessed as cefepime antibacterial activity at 8 ug/ml after 16 to 20 hrs by CLSI-based microbroth dilution method
# Pseudomonas aeruginosa [31] = experiment: Inhibition of KPC-2/PDC-42 in Pseudomonas aeruginosa CDC-0356 assessed as cefepime antibacterial activity at 8 ug/ml after 16 to 20 hrs by CLSI-based microbroth dilution method (Rvb > […] ug/ml)
# Escherichia coli [32] = experiment: Inhibition of NDM in Escherichia coli CDC-0452 assessed as cefepime antibacterial activity after 16 to 20 hrs by CLSI-based microbroth dilution method (reference value: […] ug/ml)
Compound,IC50 [1] [nM],IC50 [2] [nM],MIC (Klebsiella pneumoniae [3]) [µg/mL],MIC (Klebsiella pneumoniae [4]) [µg/mL],MIC [5] [µg/mL],MIC (Klebsiella pneumoniae [6]) [µg/mL],IC50 [7] [nM],IC50 [8] [nM],MIC [9] [µg/mL],MIC (Escherichia coli [10]) [µg/mL],MIC (Klebsiella pneumoniae [11]) [µg/mL],MIC (Escherichia coli [12]) [µg/mL],MIC (Klebsiella pneumoniae [13]) [µg/mL],MIC (Klebsiella pneumoniae [14]) [µg/mL],MIC (Pseudomonas aeruginosa [15]) [µg/mL],MIC (Klebsiella pneumoniae [16]) [µg/mL],MIC (Klebsiella pneumoniae [17]) [µg/mL],MIC (Klebsiella pneumoniae [18]) [µg/mL],MIC (Escherichia coli [19]) [µg/mL],MIC (Pseudomonas aeruginosa [20]) [µg/mL],further results
O=C(O)CN[C@H]1CC[C@H](CC(=O)N[C@H]2Cc3cccc(C(=O)O)c3OB2O)CC1,3140,2400,32,8,16,4,19,6,–,–,–,–,–,–,–,–,–,–,–,–,–
CC(=O)N[C@H]1Cc2cccc(C(=O)O)c2OB1O,–,–,–,–,–,–,–,–,2,> 16,0.0079,16,> 16,0.0079,> 16,> 16,2,> 16,> 16,2,MIC (Pseudomonas aeruginosa [21]): 2 µg/mL; MIC [22]: 0.0079 µg/mL; MIC (Escherichia coli [23]): 8 µg/mL; MIC (Klebsiella pneumoniae [24]): 2 µg/mL; MIC [25]: 0.0079 µg/mL; MIC (Klebsiella pneumoniae [26]): 1 µg/mL; MIC (Pseudomonas aeruginosa [27]): > 16 µg/mL; MIC (Klebsiella pneumoniae [28]): > 16 µg/mL; MIC (Escherichia coli [29]): > 16 µg/mL; MIC (Pseudomonas aeruginosa [30]): > 16 µg/mL; MIC (Pseudomonas aeruginosa [31]): 2 µg/mL; MIC (Escherichia coli [32]): 8 µg/mL
NCc1ccc(CC(=O)N[C@H]2Cc3cccc(C(=O)O)c3OB2O)cc1,1800,270,4,1,8,0.5,40,12,2,16,0.0079,1,> 16,0.0079,> 16,> 16,4,> 16,8,1,MIC (Pseudomonas aeruginosa [21]): 2 µg/mL; MIC [22]: 0.06 µg/mL; MIC (Escherichia coli [23]): 2 µg/mL; MIC (Klebsiella pneumoniae [24]): 0.5 µg/mL; MIC [25]: 0.0079 µg/mL; MIC (Klebsiella pneumoniae [26]): 4 µg/mL; MIC (Pseudomonas aeruginosa [27]): > 16 µg/mL; MIC (Klebsiella pneumoniae [28]): > 16 µg/mL; MIC (Escherichia coli [29]): 4 µg/mL; MIC (Pseudomonas aeruginosa [30]): 8 µg/mL; MIC (Pseudomonas aeruginosa [31]): 2 µg/mL; MIC (Escherichia coli [32]): 2 µg/mL

# — ChEMBL document CHEMBL4354828, “Discovery of Taniborbactam (VNRX-5133): A Broad-Spectrum Serine- and Metallo-β-lactamase Inhibitor for Carbapenem-Resistant Bacterial Infections” (J Med Chem, 2020)
